ChEMBL document CHEMBL4627265, “Optimization of 8-oxoadenines with toll-like-receptor 7 and 8 activity” (Bioorg Med Chem Lett, 2020)
Calls of active or inactive are those of the source.

What was measured:
Format in all cases: cell-based
[1] = biological target: T1, Toll-like receptor 8 (Homo sapiens) (UniProt Q9NR97); test: Agonist activity at TLR8 in human PBMC assessed as induction of myeloid dendritic cell maturation by measuring HLA-DR level at 0.1 uM after 6 hrs by flow cytometry
T1 sequence (whole entry): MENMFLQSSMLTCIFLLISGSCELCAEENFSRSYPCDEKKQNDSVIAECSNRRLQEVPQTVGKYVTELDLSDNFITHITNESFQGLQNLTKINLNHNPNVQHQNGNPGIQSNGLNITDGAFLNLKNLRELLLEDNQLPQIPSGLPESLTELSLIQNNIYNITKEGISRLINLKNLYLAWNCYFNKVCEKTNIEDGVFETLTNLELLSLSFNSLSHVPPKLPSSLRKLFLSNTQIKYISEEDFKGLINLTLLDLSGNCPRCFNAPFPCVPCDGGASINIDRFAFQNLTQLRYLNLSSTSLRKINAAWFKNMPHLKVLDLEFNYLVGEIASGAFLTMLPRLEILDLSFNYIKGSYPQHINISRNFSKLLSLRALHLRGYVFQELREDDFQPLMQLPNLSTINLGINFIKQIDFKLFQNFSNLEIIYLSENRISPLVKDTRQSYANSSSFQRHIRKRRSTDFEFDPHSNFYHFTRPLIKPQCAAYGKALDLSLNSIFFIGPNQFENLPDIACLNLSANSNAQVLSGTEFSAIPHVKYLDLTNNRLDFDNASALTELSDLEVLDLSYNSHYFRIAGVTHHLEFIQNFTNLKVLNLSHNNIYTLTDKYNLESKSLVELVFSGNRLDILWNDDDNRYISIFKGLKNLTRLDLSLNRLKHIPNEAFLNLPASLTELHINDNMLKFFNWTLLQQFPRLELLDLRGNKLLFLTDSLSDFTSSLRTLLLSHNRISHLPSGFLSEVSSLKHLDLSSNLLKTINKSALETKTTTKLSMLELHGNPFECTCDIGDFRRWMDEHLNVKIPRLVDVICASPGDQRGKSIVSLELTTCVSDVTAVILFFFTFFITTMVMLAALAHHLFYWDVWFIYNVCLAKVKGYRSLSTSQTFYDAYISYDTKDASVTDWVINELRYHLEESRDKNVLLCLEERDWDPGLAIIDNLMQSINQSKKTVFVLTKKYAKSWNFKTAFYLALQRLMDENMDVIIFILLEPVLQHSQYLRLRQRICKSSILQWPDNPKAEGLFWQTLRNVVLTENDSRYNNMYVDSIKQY
Procedure, shortened: (§1)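 hPBMCs stimulated 6 h at a single 0.1 μM dose; HLA-DR, MHC-I, CD80 and CD86 on mDCs and pDCs measured by flow cytometry, expressed as fold change versus unstimulated cells. Mean ± SD of three independent experiments in three different donors.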

[2] = biological target: T1, Toll-like receptor 8 (Homo sapiens); test: Agonist activity at TLR8 in human PBMC assessed as induction of myeloid dendritic cell maturation by measuring MHC-1 level at 0.1 uM after 6 hrs by flow cytometry; procedure, shortened: as §1
[3] = biological target: T2, Toll-like receptor 7 (Homo sapiens) (UniProt Q9NYK1); test: Agonist activity at TLR7 in human PBMC assessed as induction of plasmacytoid dendritic cell maturation by measuring HLA-DR level at 0.1 uM after 6 hrs by flow cytometry; procedure, shortened: as §1
T2 sequence (whole entry): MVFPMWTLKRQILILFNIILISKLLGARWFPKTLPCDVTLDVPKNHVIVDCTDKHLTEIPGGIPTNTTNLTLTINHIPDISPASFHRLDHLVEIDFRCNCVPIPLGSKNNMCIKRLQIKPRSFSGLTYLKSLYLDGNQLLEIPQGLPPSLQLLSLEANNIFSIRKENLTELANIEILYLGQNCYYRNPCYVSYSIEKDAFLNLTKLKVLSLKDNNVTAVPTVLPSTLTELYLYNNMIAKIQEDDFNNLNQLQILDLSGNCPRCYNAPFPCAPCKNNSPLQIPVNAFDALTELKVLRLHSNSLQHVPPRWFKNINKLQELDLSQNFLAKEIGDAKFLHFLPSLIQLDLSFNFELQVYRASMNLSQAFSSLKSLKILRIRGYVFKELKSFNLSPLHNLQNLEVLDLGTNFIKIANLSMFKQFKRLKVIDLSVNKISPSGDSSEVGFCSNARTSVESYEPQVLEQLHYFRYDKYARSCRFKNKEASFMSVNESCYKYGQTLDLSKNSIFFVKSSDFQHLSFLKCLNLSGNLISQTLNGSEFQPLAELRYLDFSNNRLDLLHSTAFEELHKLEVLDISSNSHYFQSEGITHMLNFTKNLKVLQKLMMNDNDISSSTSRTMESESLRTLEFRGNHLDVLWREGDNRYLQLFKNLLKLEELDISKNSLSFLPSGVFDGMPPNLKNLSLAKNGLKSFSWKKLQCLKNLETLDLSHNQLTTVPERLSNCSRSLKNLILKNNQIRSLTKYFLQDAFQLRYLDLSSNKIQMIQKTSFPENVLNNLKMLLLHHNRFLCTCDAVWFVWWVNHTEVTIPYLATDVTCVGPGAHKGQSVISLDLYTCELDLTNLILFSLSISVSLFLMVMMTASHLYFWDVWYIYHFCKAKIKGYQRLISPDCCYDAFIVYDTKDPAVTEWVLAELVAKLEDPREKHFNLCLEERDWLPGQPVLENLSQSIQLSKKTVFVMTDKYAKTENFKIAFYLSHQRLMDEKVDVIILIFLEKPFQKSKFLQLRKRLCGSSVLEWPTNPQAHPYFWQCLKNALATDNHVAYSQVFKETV

[4] = biological target: T1, Toll-like receptor 8 (Homo sapiens); test: Agonist activity at TLR8 in human PBMC assessed as induction of myeloid dendritic cell maturation by measuring CD80 level at 0.1 uM after 6 hrs by flow cytometry; procedure, shortened: as §1

Measured: Activity

Nc1nc(OCCCCO)nc2c1[nH]c(=O)n2CC1CCNCC1
inactive: all assays above
